Experimental findings from ChEMBL document CHEMBL1123434, “Thiazole-4-carboxamide adenine dinucleotide (TAD). Analogues stable to phosphodiesterase hydrolysis” (J Med Chem, 1986) are described below.

Molecules are shown by their SMILES.

The species entered for one assay is Mus musculus. The experiment in a line: Compound was tested for its degradation by TAD-phosphodiesterase. The assay is classed as functional. Summed up: (§1)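 Dinucleotide incubated as substrate at 7.5 mM in 0.03 M Tris-MgCl2, pH 7.6, for 30 min with enzyme: line 1, partially purified TAD-phosphodiesterase from colon-38 carcinoma cells; line 2, snake venom phosphodiesterase. Degradation quantified by HPLC as AMP or TRMP formed, or parent dinucleotide lost, depending on substrate. Expressed relative to TAD hydrolysis set at 100%.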

The test system of assay [1] is P388. The experiment in a line: The cytotoxic concentration against P388 leukemia cell. The class given is functional. As to conditions: Mus musculus, read-out: ID50 (the source's name).
For another assay, the system named is snake. The experiment in a line: Compound was tested for its degradation by venom phosphodiesterase. The assay is classed as functional. The gist of the method:
as §1

The target of assay [2] is Inosine-5'-monophosphate dehydrogenase 2 (Mus musculus, UniProt P24547). Put plainly: Compound was tested for inhibitory activity against Inosine-5'-monophosphate dehydrogenase, the type of inhibition in not competitive. Summed up:
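Partially purified IMP dehydrogenase; kinetics run at 3 inhibitor concentrations against 6 levels of substrate NAD or IMP (0.25, 0.5, 1, 2, 4 and 6 × Km). Inhibition type judged from these kinetics.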

Assay [3] concerns P388. The experiment in a line: The influence (5 uM) on Guanine nucleotide pools of Natural P388 sensitive cell lines measured as conc. of GTP. The assay is classed as functional, Mus musculus. Summed up:
(§2)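 Log-phase P388/S (parental) or P388/R cells (TR-resistant, selected to grow in 1 mM TR) exposed 18 h to the stated concentration. Cells then washed in cold saline, extracted with cold 10% TCA and neutralized with tri-n-octylamine/freon. GMP, GDP and GTP quantified by SAX HPLC: 0.03 M ammonium phosphate pH 3.5, then gradient to 0.6 M, pH 3.8. Values as nmol/10^6 cells.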

In assay [4] the test system is P388. The experiment in a line: The influence (5000 uM) on Guanine nucleotide pools of Natural P388 resistant cell lines measured as conc. of GMP. The class given is functional, Mus musculus. Summed up:
as §2

Assay [5] relates to P388. The experiment in a line: The influence (5000 uM) on Guanine nucleotide pools of Natural P388 resistant cell lines measured as conc. of GTP. The class given is functional, Mus musculus. The gist of the method: as §2
For assay [6], the system named is P388. The experiment in a line: The influence (2.5 uM) on Guanine nucleotide pools of Natural P388 sensitive cell lines measured as conc. of GTP. The class given is functional, Mus musculus. The gist of the method:
as §2

Assay [7] relates to P388. The experiment in a line: The influence (2.5 uM) on Guanine nucleotide pools of Natural P388 sensitive cell lines measured as conc. of GMP. The class given is functional, Mus musculus. Summed up: as §2
Assay [8] has as its system P388. Put plainly: The influence (5000 uM) on Guanine nucleotide pools of Natural P388 resistant cell lines measured as conc. of GDP. The assay is classed as functional, Mus musculus. Summed up:
as §2

For assay [9], the system named is P388. The experiment in a line: The influence (2.5 uM) on Guanine nucleotide pools of Natural P388 resistant cell lines measured as conc. of GTP. The assay is classed as functional, Mus musculus. Summed up:
as §2

For assay [10], the system named is P388. The experiment in a line: The influence (5 uM) on Guanine nucleotide pools of Natural P388 sensitive cell lines measured as conc. of GDP. The class given is functional, Mus musculus. The gist of the method: as §2
Assay [11] has as its system P388. The experiment in a line: The influence (5 uM) on Guanine nucleotide pools of Natural P388 sensitive cell lines measured as conc. of GMP. The assay is classed as functional, Mus musculus. The gist of the method: as §2
Assay [12] concerns P388. The experiment in a line: The influence (2.5 uM) on Guanine nucleotide pools of Natural P388 resistant cell lines measured as conc. of GMP. The class given is functional, Mus musculus. The gist of the method:
as §2

The test system of assay [13] is P388. The experiment in a line: The influence (2.5 uM) on Guanine nucleotide pools of Natural P388 sensitive cell lines measured as conc. of GDP. The assay is classed as functional, Mus musculus. The gist of the method: as §2
Assay [14] deals with P388. The experiment in a line: The influence (2.5 uM) on Guanine nucleotide pools of Natural P388 resistant cell lines measured as conc. of GDP. The assay is classed as functional, Mus musculus. The gist of the method:
as §2

Assay [15] relates to P388. Put plainly: The influence (100 uM) on Guanine nucleotide pools of Natural P388 resistant cell lines measured as conc. of GMP. The assay is classed as functional, Mus musculus. Summed up:
as §2

Assay [16] deals with P388. The experiment in a line: The influence (100 uM) on Guanine nucleotide pools of Natural P388 resistant cell lines measured as conc. of GTP. The assay is classed as functional, Mus musculus. The gist of the method:
as §2

The test system of assay [17] is P388. The experiment in a line: The influence (100 uM) on Guanine nucleotide pools of Natural P388 sensitive cell lines measured as conc. of GTP. The class given is functional, Mus musculus. The gist of the method: as §2
In assay [18] the test system is P388. Put plainly: The influence (100 uM) on Guanine nucleotide pools of Natural P388 resistant cell lines measured as conc. of GDP. The class given is functional, Mus musculus. The gist of the method: as §2
Assay [19] has as its system P388. The experiment in a line: The influence (50 uM) on Guanine nucleotide pools of Natural P388 resistant cell lines measured as conc. of GDP. The assay is classed as functional, Mus musculus. The gist of the method:
as §2

The test system of assay [20] is P388. The experiment in a line: The influence (50 uM) on Guanine nucleotide pools of Natural P388 sensitive cell lines measured as conc. of GTP. The class given is functional, Mus musculus. Summed up: as §2
Assay [21] deals with P388. The experiment in a line: The influence (50 uM) on Guanine nucleotide pools of Natural P388 resistant cell lines measured as conc. of GTP. The class given is functional, Mus musculus. Summed up:
as §2

Assay [22] deals with P388. Put plainly: The influence (50 uM) on Guanine nucleotide pools of Natural P388 sensitive cell lines measured as conc. of GDP. The class given is functional, Mus musculus. Summed up: as §2
For assay [23], the system named is P388. The experiment in a line: The influence (50 uM) on Guanine nucleotide pools of Natural P388 sensitive cell lines measured as conc. of GMP. The assay is classed as functional, Mus musculus. Summed up:
as §2

In assay [24] the test system is P388. Put plainly: The influence (100 uM) on Guanine nucleotide pools of Natural P388 sensitive cell lines measured as conc. of GDP. The assay is classed as functional, Mus musculus. Summed up: as §2
The test system of assay [25] is P388. The experiment in a line: The influence (50 uM) on Guanine nucleotide pools of Natural P388 resistant cell lines measured as conc. of GMP. The assay is classed as functional, Mus musculus. The gist of the method:
as §2

Assay [26] concerns P388. Put plainly: The influence (100 uM) on Guanine nucleotide pools of Natural P388 sensitive cell lines measured as conc. of GMP. The class given is functional, Mus musculus. Summed up: as §2

As usually defined, the Ki is a measure of affinity in units of concentration, obtained from inhibition or displacement.

Sequence of Inosine-5'-monophosphate dehydrogenase 2 (P24547 whole entry): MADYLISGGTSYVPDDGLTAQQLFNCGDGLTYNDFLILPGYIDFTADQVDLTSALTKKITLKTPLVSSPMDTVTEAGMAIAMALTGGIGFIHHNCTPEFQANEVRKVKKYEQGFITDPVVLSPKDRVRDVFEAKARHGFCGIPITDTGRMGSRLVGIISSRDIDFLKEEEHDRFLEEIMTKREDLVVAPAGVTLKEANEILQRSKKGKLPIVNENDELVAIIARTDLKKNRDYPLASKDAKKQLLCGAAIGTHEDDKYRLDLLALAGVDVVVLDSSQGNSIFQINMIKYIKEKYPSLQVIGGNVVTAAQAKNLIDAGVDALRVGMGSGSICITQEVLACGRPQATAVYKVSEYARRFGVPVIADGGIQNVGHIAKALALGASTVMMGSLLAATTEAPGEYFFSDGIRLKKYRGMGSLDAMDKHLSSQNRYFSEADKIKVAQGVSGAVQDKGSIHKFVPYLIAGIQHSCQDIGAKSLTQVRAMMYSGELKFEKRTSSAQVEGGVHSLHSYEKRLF

Consider `NC(=O)c1csc([C@H]2O[C@@H](COP(=O)(O)OP(=O)(O)OC[C@H]3O[C@@H](n4cnc5c(N)ncnc54)[C@H](O)[C@@H]3O)[C@H](O)[C@@H]2O)n1`, for which the hydrolysis relative to TAD in the assay filed under Mus musculus and with snake was 100% each time. Also, the IC50 in the assay with P388 [1] worked out at 2100 nM. Besides, the Ki in assay [2] came out at 240 nM.

For the compound `NC(=O)c1csc([C@@H]2O[C@H](CO)[C@@H](O)[C@H]2O)n1` [TIAZOFURIN], the Control worked out at 34% in the assay on P388 [3]; 0% in the assay on P388 [4]; 52% in the assay with P388 [5]; 51% in the assay with P388 [6]; 12% with P388 [7]; 74% in the assay with P388 [8]. Moreover, the Control was determined as 111% in the assay on P388 [9]; 36% in the assay on P388 [10]; 8% in the assay with P388 [11]; 98% with P388 [12]; 41% with P388 [13]; 88% in the assay with P388 [14].

For `NC(=O)c1csc([C@@H]2O[C@H](CCP(=O)(O)OP(=O)(O)OC[C@H]3O[C@@H](n4cnc5c(N)ncnc54)[C@H](O)[C@@H]3O)[C@@H](O)[C@H]2O)n1`, the hydrolysis relative to TAD in the assay listed under Mus musculus amounted to 10.4%; in the assay with snake, 27.2%. Further, the IC50 with P388 [1] amounted to 100000 nM. In addition, the affinity in assay [2] corresponds to a Ki of 1970 nM.

For `NC(=O)c1csc([C@@H]2O[C@H](COP(=O)(O)OP(=O)(O)CC[C@H]3O[C@@H](n4cnc5c(N)ncnc54)[C@H](O)[C@@H]3O)[C@@H](O)[C@H]2O)n1`, the hydrolysis relative to TAD in the assay listed under Mus musculus came out at 13%; with snake, 37.6%. For the same compound, the IC50 in the assay on P388 [1] is 2800 nM.

`NC(=O)c1csc([C@@H]2O[C@H](COP(=O)(O)CP(=O)(O)OC[C@@H]3O[C@H](n4cnc5c(N)ncnc54)[C@@H](O)[C@H]3O)[C@@H](O)[C@H]2O)n1`: the Control turned out to be 3% in the assay on P388 [15]; 8% in the assay with P388 [16]; 39% in the assay on P388 [17]; 34% in the assay on P388 [18]; 24% in the assay on P388 [19]; 24% in the assay on P388 [20]. Further, the Control with P388 [21] amounted to 5%; with P388 [22], 24%; with P388 [23] it was 14%; in the assay with P388 [24] it was 19%; in the assay on P388 [25], 3%; in the assay on P388 [26] it was 6%. Besides, the hydrolysis relative to TAD in the assay listed under Mus musculus and in the assay with snake was 0% each time. Moreover, the IC50 in the assay with P388 [1] was 45000 nM. Moreover, the Ki in assay [2] amounted to 230 nM.
